Experimental data published in ChEMBL document CHEMBL3102735, “Enhancing the pharmacodynamic profile of a class of selective COX-2 inhibiting nitric oxide donors” (Bioorg Med Chem, 2014).
pIC50: −log10 of the molar value. Converted amounts (≈) assume the structure as drawn. The source made the active and inactive calls. The calls are words filed in the database; no cut-off is given here.

Key:
[1] = target: T1, Prostaglandin G/H synthase 1 (Mus musculus) (UniProt P22437); assay: Inhibition of COX-1 in mouse J774 cells using arachidonic acid as substrate assessed as inhibition of prostaglandin E2 production at 10 uM preincubated for 15 mins followed by substrate addition measured after 30 mins by RIA; type: cell-based
T1 sequence (whole entry): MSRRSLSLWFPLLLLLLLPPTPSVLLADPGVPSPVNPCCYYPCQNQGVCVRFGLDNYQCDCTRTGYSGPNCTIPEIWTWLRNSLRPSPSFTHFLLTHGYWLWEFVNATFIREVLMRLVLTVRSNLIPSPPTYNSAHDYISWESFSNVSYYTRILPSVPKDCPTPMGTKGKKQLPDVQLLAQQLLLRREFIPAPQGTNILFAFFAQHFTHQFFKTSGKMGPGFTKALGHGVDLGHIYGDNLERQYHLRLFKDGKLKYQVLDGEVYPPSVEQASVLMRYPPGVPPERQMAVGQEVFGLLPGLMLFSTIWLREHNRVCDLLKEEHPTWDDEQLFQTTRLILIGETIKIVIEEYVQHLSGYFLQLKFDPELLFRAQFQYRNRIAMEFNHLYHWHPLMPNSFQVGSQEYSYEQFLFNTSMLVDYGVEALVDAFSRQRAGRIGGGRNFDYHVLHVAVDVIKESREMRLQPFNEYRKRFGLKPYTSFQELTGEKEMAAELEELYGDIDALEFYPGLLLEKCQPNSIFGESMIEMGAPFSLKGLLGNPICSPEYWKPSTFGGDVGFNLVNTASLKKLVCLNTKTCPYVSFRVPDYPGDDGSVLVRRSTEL
How it was run: (§1)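 J774 murine macrophages pretreated 15 min with compound (10 µM; lower concentrations 0.01–1 µM where needed), then incubated 30 min at 37 °C with 15 µM arachidonic acid; supernatant PGE2 measured by RIA. Triplicate wells, mean of three experiments of percent inhibition versus control; IC50 by sigmoidal fit.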

[2] = test system: J774; assay: Selectivity index, ratio of IC50 for COX-1 to IC50 for COX-2 in mouse J774 cells; type: cell-based
How it was run: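 J774 macrophages stimulated 24 h with E. coli LPS (10 µg/mL) to induce COX-2, with or without compound (0.01–10 µM); supernatant PGE2 by RIA. Triplicate wells, three experiments, percent inhibition versus control, IC50 by sigmoidal fit; selectivity as COX-1/COX-2 IC50 ratio.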

[3] = target: T2, Prostaglandin G/H synthase 2 (Mus musculus) (UniProt Q05769); assay: Inhibition of LPS-induced COX-2 in mouse J774 cells using arachidonic acid as substrate assessed as inhibition of prostaglandin E2 production at 10 uM preincubated for 15 mins followed by substrate addition measured after 30 mins by RIA; type: cell-based
T2 sequence (whole entry): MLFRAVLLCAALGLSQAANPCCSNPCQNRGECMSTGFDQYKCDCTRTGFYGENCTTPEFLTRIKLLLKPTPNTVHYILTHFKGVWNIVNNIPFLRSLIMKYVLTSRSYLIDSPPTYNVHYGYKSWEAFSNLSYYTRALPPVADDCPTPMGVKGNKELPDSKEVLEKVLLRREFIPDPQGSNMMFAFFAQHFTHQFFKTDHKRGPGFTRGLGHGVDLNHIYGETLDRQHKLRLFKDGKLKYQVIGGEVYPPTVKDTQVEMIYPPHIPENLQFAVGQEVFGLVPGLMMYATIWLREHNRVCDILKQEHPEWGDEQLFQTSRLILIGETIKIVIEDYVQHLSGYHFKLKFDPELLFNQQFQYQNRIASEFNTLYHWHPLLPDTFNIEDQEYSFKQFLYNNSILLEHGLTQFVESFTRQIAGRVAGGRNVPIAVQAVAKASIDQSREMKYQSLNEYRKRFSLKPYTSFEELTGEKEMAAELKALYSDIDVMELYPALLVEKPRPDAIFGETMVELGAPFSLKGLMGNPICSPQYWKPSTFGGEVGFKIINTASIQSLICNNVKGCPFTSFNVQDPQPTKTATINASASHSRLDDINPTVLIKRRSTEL

[4] = target: T3, Prostaglandin G/H synthase 1 (Mus musculus, UniProt P22437); assay: Inhibition of COX-1 in mouse J774 cells using arachidonic acid as substrate assessed as inhibition of prostaglandin E2 production preincubated for 15 mins followed by substrate addition measured after 30 mins by RIA; type: cell-based; how it was run: as §1
T3 sequence (P22437 whole entry): T1 sequence (whole entry)

[5] = test system: Thoracic aorta; assay: Ex vivo vasorelaxant activity in Wistar rat endothelium thoracic aortic ring assessed as reduction of KCl-induced contraction in presence of guanylate cyclase inhibitor ODQ; type: functional
How it was run: (§2)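 Endothelium-denuded thoracic aortic rings from male Wistar rats (250–350 g) in oxygenated Tyrode-type buffer at 37 °C, isometric tension recording. Rings precontracted with 30 mM KCl, then 3-fold increasing compound concentrations (1 nM–10 µM) added, also with 1 µM ODQ preincubated. Emax as % of KCl tone; pIC50; mean ± SE of 6–10 experiments.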

[6] = test system: Mus musculus; assay: Analgesic activity in po dosed Swiss albino mouse assessed as reduction of acetic acid-induced writhing measured every 10 mins after 5 mins of administration; type: functional, organism-based
How it was run: (§3)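 Male Swiss albino mice (23–25 g), compound given orally in CMC vehicle; writhing induced by 0.6% acetic acid (10 mL/kg) ip. Stretching movements counted for 10 min, starting 5 min after administration; percent reduction versus CMC-treated animals.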

[7] = Solubility of the compound in phosphate buffer saline at pH 7.4 after 90 mins by HPLC analysis; type: physicochemical
How it was run: (§4)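 DMSO stock (20 mM) diluted 2 µL into 198 µL PBS 0.01 M pH 7.4 or pepsin-free SGF 0.05 M pH 1.5, duplicate wells, shaken 90 min at 300 rpm. Filtrates analysed by HPLC with photodiode-array detection against seven-point standards (1–200 µM).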

[8] = test system: Mus musculus; assay: Analgesic activity in Swiss albino mouse assessed as reduction of acetic acid-induced writhing at 40 mg/kg, po measured every 10 mins after 5 mins of administration relative to control; type: functional; parameters: scale not given: the % may be the effect or the level left; how it was run: as §3
[9] = Solubility of the compound in simulated gastric fluid at pH 1.5 after 90 mins by HPLC analysis; type: ADME; how it was run: as §4
[10] = test system: Mus musculus; assay: Analgesic activity in Swiss albino mouse assessed as reduction of acetic acid-induced writhing at 20 mg/kg, po measured every 10 mins after 5 mins of administration relative to control; type: functional; parameters: scale not given: the % may be the effect or the level left; how it was run: as §3
[11] = target: T4, Prostaglandin G/H synthase 2 (Mus musculus, UniProt Q05769); assay: Inhibition of LPS-induced COX-2 in mouse J774 cells using arachidonic acid as substrate assessed as inhibition of prostaglandin E2 production preincubated for 15 mins followed by substrate addition measured after 30 mins by RIA; type: cell-based
T4 sequence (Q05769 whole entry): T2 sequence (whole entry)

[12] = test system: Thoracic aorta; assay: Ex vivo vasorelaxant activity in Wistar rat endothelium thoracic aortic ring assessed as reduction of KCl-induced contraction at 0.001 uM to 10 uM relative to control; type: functional; how it was run: as §2
[13] = test system: Mus musculus; assay: Analgesic activity in Swiss albino mouse assessed as reduction of acetic acid-induced writhing at 10 mg/kg, po measured every 10 mins after 5 mins of administration relative to control; type: functional; parameters: scale not given: the % may be the effect or the level left; how it was run: as §3
[14] = Stability of the compound in phosphate buffer saline assessed as compound remaining at pH 7.4 after 30 mins by LC-MS/MS analysis; type: physicochemical; settings: read-out: Stability
How it was run: (§5)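 1 mM DMSO stock added to 0.01 M PBS (pH 7.4) or 0.05 M simulated gastric fluid without pepsin (pH 1.5 with HCl); incubated in hybridisation oven; aliquots at 0, 30, 60, 120 min quenched with ice-cold acetonitrile containing internal standard; parent remaining (%) measured.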

[15] = Stability of the compound in simulated gastric fluid assessed as compound remaining at pH 1.5 after 120 mins by LC-MS/MS analysis; type: physicochemical; settings: read-out: Stability; how it was run: as §5
[16] = Metabolic stability in Sprague-Dawley rat plasma assessed as compound remaining after 120 mins by LC-MS/MS analysis; type: ADME, cell-free; settings: read-out: Stability
How it was run: (§6)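 Compound (12 µL of 1 mM DMSO solution into 588 µL medium) incubated in PBS pH 7.4, pepsin-free SGF pH 1.5, or EDTA rat plasma. Aliquots taken at 0, 30, 60, 120 min and quenched with ice-cold acetonitrile containing internal standard; parent remaining as percent.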

[17] = Stability of the compound in phosphate buffer saline assessed as compound remaining at pH 7.4 after 120 mins by LC-MS/MS analysis; type: physicochemical; settings: read-out: Stability; how it was run: as §6
[18] = Metabolic stability in Sprague-Dawley rat plasma assessed as compound remaining after 60 mins by LC-MS/MS analysis; type: ADME, cell-free; settings: read-out: Stability; how it was run: as §6
[19] = Stability of the compound in phosphate buffer saline assessed as compound remaining at pH 7.4 after 60 mins by LC-MS/MS analysis; type: physicochemical; settings: read-out: Stability; how it was run: as §5
[20] = Stability of the compound in simulated gastric fluid assessed as compound remaining at pH 1.5 after 30 mins by LC-MS/MS analysis; type: physicochemical; settings: read-out: Stability; how it was run: as §5
[21] = Stability of the compound in simulated gastric fluid assessed as compound remaining at pH 1.5 after 60 mins by LC-MS/MS analysis; type: physicochemical; settings: read-out: Stability; how it was run: as §5
[22] = Metabolic stability in Sprague-Dawley rat plasma assessed as compound remaining after 30 mins by LC-MS/MS analysis; type: ADME, cell-free; settings: read-out: Stability; how it was run: as §6

Cc1c(CC(=O)NC(CCO)C(=O)O)cc(-c2ccc(S(C)(=O)=O)cc2)n1-c1ccc(F)cc1 (racemic)
inhibition [1]: 19% | Ratio IC50 [2]: > 16 | inhibition [3]: 89% | pIC50 [4]: < 5.00

Cc1c(CC(=O)NCCO[N+](=O)[O-])cc(-c2ccc(S(C)(=O)=O)cc2)n1-c1cccc(F)c1
inhibition [1]: 0% | Activity [5]: inactive | Ratio IC50 [2]: > 33 | Activity [6]: Dose-dependent effect | inhibition [3]: 95% | solubility at 1.5 h [7]: > 200 µM | pIC50 [4]: < 5.00 | Activity [8]: 55% | solubility at 1.5 h [9]: 150 µM (≈ 71.3 µg/mL) | Activity [10]: 37% | pIC50 [11]: 6.52 | Emax [12]: 49% | Activity [13]: 18%

Cc1c(CC(=O)NC(CO[N+](=O)[O-])C(=O)O)cc(-c2ccc(S(C)(=O)=O)cc2)n1-c1cccc(F)c1 (racemic)
inhibition [1]: 0% | Activity [5]: inactive | Ratio IC50 [2]: > 71 | Activity [6]: Dose-dependent effect | remaining at 0.5 h [14]: 75% | remaining at 2 h [15]: 87.5% | inhibition [3]: 100% | remaining at 2 h [16]: 28.6% | pIC50 [4]: < 5.00 | Activity [8]: 50% | remaining at 2 h [17]: 37.5% | remaining at 1 h [18]: 57.1% | remaining at 1 h [19]: 50% | Activity [10]: 47% | remaining at 0.5 h [20]: 100% | pIC50 [11]: 6.85 | Emax [12]: 18% | remaining at 1 h [21]: 93.8% | Activity [13]: 12% | remaining at 0.5 h [22]: 71.4%

Cc1c(CC(=O)NC(CCO)C(=O)O)cc(-c2ccc(S(C)(=O)=O)cc2)n1-c1cccc(F)c1 (racemic)
inhibition [1]: 16% | Ratio IC50 [2]: > 10 | inhibition [3]: 79% | pIC50 [4]: < 5.00

Cc1c(CC(=O)NC(CO)C(=O)O)cc(-c2ccc(S(C)(=O)=O)cc2)n1-c1ccc(F)cc1 (racemic)
inhibition [1]: 23% | Ratio IC50 [2]: > 62.5 | Activity [6]: Dose-dependent effect | inhibition [3]: 100% | pIC50 [4]: < 5.00 | Activity [8]: 60% | Activity [10]: 59% | pIC50 [11]: 6.80 | Activity [13]: 27%

Cc1c(CC(=O)NC(CO)C(=O)O)cc(-c2ccc(S(C)(=O)=O)cc2)n1-c1cccc(F)c1 (racemic)
inhibition [1]: 23% | Ratio IC50 [2]: > 167 | inhibition [3]: 100% | pIC50 [4]: < 5.00 | pIC50 [11]: 7.17

Cc1c(CC(=O)NCCCO)cc(-c2ccc(S(C)(=O)=O)cc2)n1-c1ccc(F)cc1
inhibition [1]: 21% | Ratio IC50 [2]: > 147 | inhibition [3]: 100% | pIC50 [4]: < 5.00

Cc1c(CC(=O)NCCCO)cc(-c2ccc(S(C)(=O)=O)cc2)n1-c1cccc(F)c1
inhibition [1]: 17% | Ratio IC50 [2]: > 222 | inhibition [3]: 100% | pIC50 [4]: < 5.00 | pIC50 [11]: 7.35

Cc1c(CC(=O)NCCO)cc(-c2ccc(S(C)(=O)=O)cc2)n1-c1cccc(F)c1
inhibition [1]: 0% | Ratio IC50 [2]: > 34 | inhibition [3]: 95% | pIC50 [4]: < 5.00

Cc1c(CC(=O)OCCO[N+](=O)[O-])cc(-c2ccc(S(C)(=O)=O)cc2)n1-c1cccc(F)c1
remaining at 0.5 h [14]: 74.1% | remaining at 2 h [15]: 42.8% | remaining at 2 h [16]: 0% | solubility at 1.5 h [9]: < 1 µM | remaining at 2 h [17]: 0.15% | remaining at 1 h [18]: 0% | remaining at 1 h [19]: 53.6% | remaining at 0.5 h [20]: 80.2% | remaining at 1 h [21]: 65.7% | remaining at 0.5 h [22]: 0%

Cc1c(CC(=O)NC(CCO[N+](=O)[O-])C(=O)O)cc(-c2ccc(S(C)(=O)=O)cc2)n1-c1cccc(F)c1 (racemic)
inhibition [1]: 27% | Activity [5]: inactive | Ratio IC50 [2]: > 6 | Activity [6]: Dose-dependent effect | inhibition [3]: 43% | pIC50 [4]: < 5.00 | Activity [8]: 23% | Activity [10]: 10% | Emax [12]: 25%
